The results in this text go back to paper PMC6476629 (Bioorganic & medicinal chemistry, 2019).

Like-named read-outs stand apart in the source and are kept apart here.

Assay type in all cases: binding, HIV-1
Assay [1] deals with 5'-32P labeled RRE SL-IIB. Kind of assay: RNase footprinting. To be noted: branched peptide 0-20 μM, concentration-dependent, upper stem region. In short, it runs like this:
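RRE SL-IIB dephosphorylated, then 5′-end labeled with [γ-32P]ATP and T4 polynucleotide kinase. Labeled RNA (10 nM) plus unlabeled SL-IIB (200 nM) refolded (95 °C 3 min, snap-cooled on ice). Incubated with peptide on ice 4 h in 10 mM Tris pH 7, 100 mM KCl, 10 mM MgCl2. RNase V1 0.002 Units, 10 min on ice; quenched. Run on 12% PAGE/7.5 M urea beside an alkaline hydrolysis ladder. Read by autoradiography.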

The target of assay [2] is 2-AP-labeled RRE SL-IIB RNA. To be noted: for Kd: at least duplicate, ± SD. A digest of the protocol: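 2-AP-labelled RRE SL-IIB RNA (0.1 μM, refolded at 95 °C for 3 min and snap-cooled) with 10-fold excess unlabelled competitor (loop/bulge-deleted RRE RNA, RRE SL-IIB DNA or TAR RNA). Branched peptide titrated 0-20 μM in phosphate buffer (10 mM KPi, 100 mM KCl, 1 mM MgCl2, 20 mM NaCl, pH 7.0). Excitation 310 nm; fluorescence decrease at 372 nm. Kd from Hill-equation fit; at least duplicate, SD.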

The subject of assay [3] is 234 nt NL4-3 RRE RNA. Kind of assay: SHAPE-MaP footprinting. To be noted: cutoff +/- 0.3.

As a reminder, the Kd is the concentration at which binding is half-saturated. As to (DLL)2KLGBY [4B3], the “protection from RNase V1 cleavage” value in assay [1] was “reduced cleavage at G53, C54, and C65”. Further, the values for the Kd in assay [2] (RRE IIB in the presence of 10× RRE DNA) and in assay [2] (RRE IIB in the presence of 10× TAR RNA) were 1480 ± 30 nM and 3520 ± 520 nM, respectively. Besides, the “loss of binding affinity” value in assay [2] (in the presence of No Bulge RRE RNA competitor) and in assay [2] (in the presence of RRE DNA competitor) was roughly 3 fold each time. Moreover, the “increase of Kd against RRE IIB” value in assay [2] (in the presence of TAR RNA competitor) is recorded as “approximately 10 fold”. Also, the “change in 1M7 reactivity” value in assay [3] (1:1 RNA:BP ratio) is “decreased reactivity was observed at nt 28”; in assay [3] (in the presence of 4B3, ratio not stated) it was “nt 46, which forms non-canonical base pairing upon Rev,[12] exhibited increased reactivity”.
